# Source: paper PMC8929358 (Pharmacology Research & Perspectives, 2021)
# Key:
# UGT1A4 = biological target: T1, UGT1A4 (Homo sapiens, UniProt P22310); test: Glucuronidation of opicapone by recombinant UGT1A4; format: in vitro ADME; conditions: 20 μM opicapone; incubation period of 60 min
# T1 sequence (P22310 29-534): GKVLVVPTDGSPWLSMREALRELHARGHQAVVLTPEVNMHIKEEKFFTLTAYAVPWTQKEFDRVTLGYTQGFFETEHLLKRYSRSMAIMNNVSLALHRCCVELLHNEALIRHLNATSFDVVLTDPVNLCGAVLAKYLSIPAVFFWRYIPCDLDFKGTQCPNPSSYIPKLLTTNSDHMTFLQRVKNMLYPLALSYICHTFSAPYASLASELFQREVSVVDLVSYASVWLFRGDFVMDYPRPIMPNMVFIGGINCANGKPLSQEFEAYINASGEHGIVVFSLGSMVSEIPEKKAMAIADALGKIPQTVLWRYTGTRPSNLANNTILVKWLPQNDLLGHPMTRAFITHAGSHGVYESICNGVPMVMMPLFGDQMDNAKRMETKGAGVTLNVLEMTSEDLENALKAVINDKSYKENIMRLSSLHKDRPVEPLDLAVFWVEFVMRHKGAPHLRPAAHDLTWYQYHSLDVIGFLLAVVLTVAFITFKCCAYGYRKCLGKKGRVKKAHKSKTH
# [1] = format: in vivo, rat; conditions: oral 100 mg/kg
# In short: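 In Sprague Dawley rats given 100 mg/kg [14C]-labelled compound (100 μCi/kg) orally in 0.2% HPMC, heparinized blood was taken by cardiac puncture at 2–168 h. Plasma was precipitated with MeOH/ACN (50:50), dried under N2 and reconstituted. Urine (0–6, 6–24 h) and feces (0–12, 12–24, 24–48 h) were pooled and stored at −80°C. Analysis used accurate-mass LC-MS with offline radiodetection.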
# [2] = Sulfate conjugation of opicapone in human intestinal S9; format: in vitro ADME; conditions: human intestinal S9 fraction (HIS9), pH 7.4
# UGT 2B17 = biological target: T2, UGT 2B17 (Homo sapiens, UniProt O75795); test: Glucuronidation of opicapone by recombinant UGT2B17; format: in vitro ADME; conditions: 20 μM opicapone; incubation period of 60 min
# T2 sequence (O75795 24-530): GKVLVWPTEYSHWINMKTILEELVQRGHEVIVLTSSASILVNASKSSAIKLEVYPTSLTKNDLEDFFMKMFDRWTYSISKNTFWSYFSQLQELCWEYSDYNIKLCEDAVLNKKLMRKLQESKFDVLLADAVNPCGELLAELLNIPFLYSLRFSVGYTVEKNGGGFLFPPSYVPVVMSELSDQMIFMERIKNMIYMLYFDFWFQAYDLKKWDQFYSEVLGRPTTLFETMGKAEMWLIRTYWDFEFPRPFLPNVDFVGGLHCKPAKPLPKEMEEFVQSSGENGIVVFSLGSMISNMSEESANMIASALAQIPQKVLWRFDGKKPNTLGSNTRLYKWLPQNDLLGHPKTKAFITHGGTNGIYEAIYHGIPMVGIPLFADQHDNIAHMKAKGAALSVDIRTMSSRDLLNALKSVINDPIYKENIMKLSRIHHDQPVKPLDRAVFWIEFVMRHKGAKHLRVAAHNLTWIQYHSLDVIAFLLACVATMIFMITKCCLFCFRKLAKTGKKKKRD
# UGT 2B4 = biological target: T3, UGT 2B4 (Homo sapiens, UniProt P06133); test: Glucuronidation of opicapone by recombinant UGT2B4; format: in vitro ADME; conditions: 20 μM opicapone; incubation period of 60 min
# T3 sequence (P06133 24-528): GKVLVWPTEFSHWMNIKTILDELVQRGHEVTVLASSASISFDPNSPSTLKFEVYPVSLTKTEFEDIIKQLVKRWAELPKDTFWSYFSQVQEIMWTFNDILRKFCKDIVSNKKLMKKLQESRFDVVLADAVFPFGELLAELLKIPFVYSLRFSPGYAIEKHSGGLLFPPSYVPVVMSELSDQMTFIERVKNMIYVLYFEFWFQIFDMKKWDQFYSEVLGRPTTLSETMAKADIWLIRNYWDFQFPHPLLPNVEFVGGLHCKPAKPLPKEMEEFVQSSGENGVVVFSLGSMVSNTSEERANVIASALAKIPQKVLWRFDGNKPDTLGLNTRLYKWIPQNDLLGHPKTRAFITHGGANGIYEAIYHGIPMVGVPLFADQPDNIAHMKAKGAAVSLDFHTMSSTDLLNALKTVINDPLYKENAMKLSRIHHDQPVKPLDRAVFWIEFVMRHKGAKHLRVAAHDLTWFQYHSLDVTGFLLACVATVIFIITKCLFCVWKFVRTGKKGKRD
compound,measurement,setting,value
"Cc1c(Cl)c(C)[n+]([O-])c(Cl)c1-c1noc(-c2cc(O)c(O)c([N+](=O)[O-])c2)n1 [opicapone, 2,5‐dichloro‐3‐(5‐(3,4‐dihydroxy‐5‐nitrophenyl)‐1,2,4‐oxadiazol‐3‐yl)‐4,6‐dimethylpyridine 1‐oxide]",Metabolite formation (screening),UGT1A4,No metabolite formation was detected
same,"Plasma, % of total AUC0–168 h of drug-related radioactivity",[1]; ND = not detected,15.1%
same,Time of peak of unchanged opicapone in plasma,[1]; earliest time point analyzed,2 h
same,"Feces, % of administered dose","[1]; feces pools 0–48 h, ND = not detected",6.25%
same,"Urine, % of administered dose","[1]; urine pools 0–24 h, ND = not detected, 100 mg/kg",0.1%
same,Km,[2],8.2 ± 1.1 µM
same,Metabolite formation (screening),UGT 2B17,No metabolite formation was detected
same,Metabolite formation (screening),UGT 2B4,No metabolite formation was detected
